From ChEMBL document CHEMBL4402517, “Rational modification of Mannich base-type derivatives as novel antichagasic compounds: Synthesis, in vitro and in vivo evaluation” (Bioorg Med Chem, 2019)
pIC50: −log10 of the molar value. Calls of active or inactive are those of the source. No cut-off for these calls is given here.

Experiments:
[1] = system: Trypanosoma cruzi; test: (§1) Antitrypanosomal activity against Trypanosoma cruzi MHOM/Pe/2011/Arequipa;DTU 5 bloodstream trypomastigotes infected in BALB/c mouse assessed as reduction in serum Ig-G level in acute phase at 20 mg/kg/day, po administered for 5 consecutive days starting from day 8 post infection followed by cyclophosphamide induced immunosuppression on day 80 post infection and measured at day 100 post infection by ELISA; assay type: functional, organism-based
Outline: (§2)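 Sera came from infected BALB/c mice (three per group) dosed orally at 20 mg/kg/day for 5 days. Sampling points: 2 days after treatment, the day before immunosuppression (acute only) and necropsy day. Anti-T. cruzi IgG was measured by indirect ELISA using parasite Fe-SOD as antigen, read as OD at 492 nm.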

[2] = (§3) Toxicity in BALB/c mouse infected with Trypanosoma cruzi MHOM/Pe/2011/Arequipa;DTU 5 bloodstream trypomastigote assessed as decrease in serum creatine kinase muscle to brain ratio level in chronic phase at 20 mg/kg/day, po administered for 5 consecutive days starting from day 70 post infection measured on day 100 post infection relative to control; assay type: organism-based; design: scale not given: the % may be the effect or the level left; settings: in vivo
Outline: (§4)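 Female BALB/c mice (10–12 weeks, 14–20 g; groups of three) were infected i.p. with 5 × 10^5 Arequipa bloodstream trypomastigotes. Dosing was oral at 20 mg/kg/day for 5 days, from day 8 pi (acute) or day 70 pi (chronic), as a 2 mg/ml suspension in 5% DMSO/0.5% HPMC; controls received vehicle. Cyclophosphamide 200 mg/kg i.p. was given at day 80 pi. Serum was collected 2 days post-treatment and at necropsy by cardiac puncture and compared with infected untreated controls.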

[3] = system: Trypanosoma cruzi; test: (§5) Antitrypanosomal activity against Trypanosoma cruzi MHOM/Pe/2011/Arequipa;DTU 5 bloodstream trypomastigote infected in BALB/c mouse assessed as parasite-free muscle in acute phase at 20 mg/kg/day, po administered for 5 consecutive days starting from day 8 post infection followed by cyclophosphamide induced immunosuppression on day 80 post infection measured after day 100 post infection by PCR method relative to control; assay type: functional
Outline: (§6)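 Female BALB/c mice (10–12 weeks, three per group) were infected i.p. with 5 × 10^5 Arequipa bloodstream trypomastigotes. Dosing was oral, 20 mg/kg/day for 5 days, as a suspension in 5% DMSO/0.5% HPMC. Cyclophosphamide 200 mg/kg i.p. was given at day 80 pi. At necropsy (day 100) tissues were tested by PCR on the splice leader region (primers TC/TC1, 300 bp). Scored as x/3 mice positive.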

[4] = system: Trypanosoma cruzi; test: (§7) Antitrypanosomal activity against Trypanosoma cruzi MHOM/Pe/2011/Arequipa;DTU 5 bloodstream trypomastigotes infected in BALB/c mouse assessed as parasite-free stomach in chronic phase at 20 mg/kg/day, po administered for 5 consecutive days starting from day 70 post infection followed by cyclophosphamide induced immunosuppression on day 80 post infection measured after day 100 post infection by PCR method relative to control; assay type: functional; outline: as §6
[5] = system: Trypanosoma cruzi; test: Antitrypanosomal activity against Trypanosoma cruzi MHOM/Pe/2011/Arequipa;DTU 5 epimastigote assessed as effect on D-lactate excretion at IC50 after 72 hrs by H NMR method relative to control; assay type: functional, organism-based
Outline: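 Cells were spun at 800 × g for 10 min and culture supernatants analysed by 1H NMR. Catabolite peaks were expressed as % variation versus untreated parasites.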

[6] = system: Trypanosoma cruzi; test: as §5, with “spleen” for “muscle”; assay type: functional; outline: as §6
[7] = system: Trypanosoma cruzi; test: Antitrypanosomal activity against Trypanosoma cruzi MHOM/Pe/2011/Arequipa;DTU 5 epimastigote assessed as inhibition of DNA and RNA levels at IC50 measured after 72 hrs by acridine orange staining based flow cytometry relative to control; assay type: functional; design: scale not given: the % may be the effect or the level left
Outline: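 They were stained with rhodamine 123 or acridine orange and analysed by flow cytometry. Index of variation = (TM−CM)/CM, from median fluorescence of treated (TM) and untreated (CM) parasites.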

[8] = as §3, with “change” for “decrease”, “alanine aminotransferase” for “creatine kinase muscle to brain ratio”; assay type: organism-based; settings: in vivo; outline: as §4
[9] = (§8) Toxicity in BALB/c mouse infected with Trypanosoma cruzi MHOM/Pe/2011/Arequipa;DTU 5 bloodstream trypomastigote assessed as decrease in serum lactate dehydrogenase level in chronic phase at 20 mg/kg/day, po administered for 5 consecutive days starting from day 70 post infection and measured at day 76 post infection relative to control; assay type: organism-based; design: scale not given: the % may be the effect or the level left; settings: in vivo; outline: as §4
[10] = system: Trypanosoma cruzi; test: as §1, with “chronic” for “acute”, “70” for “8”, “infection” for “infection followed by cyclophosphamide induced immunosuppression on day 80 post infection and”, “76” for “100”; assay type: functional, organism-based; outline: as §2
[11] = system: Trypanosoma cruzi; test: Antitrypanosomal activity against bloodstream trypomastigote stage of Trypanosoma cruzi MHOM/Pe/2011/Arequipa; DTU 5 isolated from parasite infected BALB/c Albino mouse cardiac cells after 24 hrs by Neubauer chamber based cell counting method; assay type: functional, organism-based; settings: DTU 5, 24 h
Outline: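 Bloodstream trypomastigotes were taken by cardiac puncture from infected BALB/c mice and diluted in RPMI + 10% heat-inactivated FBS. At 2 × 10^6/mL they were exposed to 3.1–50.0 µM (lower where needed) for 24 h at 37 °C, 5% CO2, and counted in a Neubauer chamber. Triplicates, at least three experiments; IC50 by nonlinear regression.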

[12] = Selectivity index, ratio of IC50 for African green monkey Vero cells to IC50 for Trypanosoma cruzi TINF/CH/1956/Tulahuen;DTU 6; assay type: toxicity; settings: read-out: Selectivity Index
Outline: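 SI = Vero IC50 / epimastigote IC50. Vero cells were grown in RPMI-1640 with 10% FBS, seeded at 0.8 × 10^4 cells/well, exposed to 10.0–200.0 µM for 72 h, then given MTT for 4 h. Epimastigotes were grown in MTL with 10% FBS at 28 °C, 5 × 10^5/mL, exposed to 6.3–50 µM for 48 h, then resazurin for 24 h (570/600 nm). IC50s came from nonlinear regression.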

[13] = system: Trypanosoma cruzi; test: Trypanocidal activity against Trypanosoma cruzi TINF/CH/1956/Tulahuen;DTU 6 trypomastigote forms infected in BALB/c albino mouse measured after 24 hrs by Neubauer chamber method; settings: TINF/CH/1956/Tulahuen;DTU 6, 24 h
[14] = system: Trypanosoma cruzi; test: Antitrypanosomal activity against Trypanosoma cruzi IRHOD/CO/2008/SN3;DTU 1 epimastigotes measured after 72 hrs by Neubauer hemocytometer; assay type: functional, organism-based; settings: IRHOD/CO/2008/SN3;DTU 1, 72 h
[15] = as §8, with “increase” for “decrease”, “alanine aminotransferase” for “lactate dehydrogenase”; assay type: organism-based; settings: in vivo; outline: as §4
[16] = system: Trypanosoma cruzi; test: as §5, with “bone marrow” for “muscle”; assay type: functional; outline: as §6
[17] = system: Trypanosoma cruzi; test: as §7, with “trypomastigote” for “trypomastigotes”, “heart” for “stomach”; assay type: functional; outline: as §6
[18] = system: Trypanosoma cruzi; test: as §1, with “infection” for “infection followed by cyclophosphamide induced immunosuppression on day 80 post infection”, “14” for “100”; assay type: functional, organism-based; outline: as §2
[19] = system: Trypanosoma cruzi; test: as §5, with “muscle in chronic phase at” for “muscle in acute phase at”, “from day 70 post infection” for “from day 8 post infection”; assay type: functional; outline: as §6
[20] = system: Trypanosoma cruzi; test: Trypanocidal activity against Trypanosoma cruzi trypomastigote form infected in African green monkey Vero cells measured after 48 hrs by resazurin dye based assay; assay type: functional, organism-based

SMILES | Activity [1] | Activity [2] | Activity [3] | Activity [4] | Activity [5] | Activity [6] | Activity [7] | Activity [8] | Activity [9] | Activity [10] | pIC50 [11] | selectivity ratio [12] | pIC50 [13] | pIC50 [14] | Activity [15] | Activity [16] | Activity [17] | Activity [18] | Activity [19] | pIC50 [20]
O=C(CCN1CCN(c2ccc(Cl)cc2)CC1)c1ccc(O)cc1 | Active | <= 20% | 50% | 63% | Active | 50% | -5.1% | > 10% | <= 10% | Active | 6.15 | 9.8 | 5.68 | 4.92 | <= 10% | 50% | 63% | Active | 63% | 5.17
O=C(Cn1ccnc1[N+](=O)[O-])NCc1ccccc1 [BENZNIDAZOLE] | Active | <= 10% | 25% | 38% | Active | 25% | -4.7% | > 10% | <= 10% | Active | 5.21 | > 7.9 | 5.17 | 4.82 | > 40% | 25% | 38% | Active | 38% | 5.39
O=C(CCN1CCN(c2ccc(C(F)(F)F)cc2)CC1)c1ccc(O)cc1 | Active | <= 30% | 13% | 50% | Active | 13% | -4.2% | > 10% | <= 20% | Active | 6.05 | 7.2 | 5.64 | 4.90 | > 40% | 13% | 50% | Active | 50% | 5.03
